We go through 3 molecules from article PMC11495195 (Drug Design, Development and Therapy, 2024).

The target of data set [1] is PDHK1 (Homo sapiens, UniProt Q15118). Nature of the data set: In vitro PDHK activity assay. The note with it: read-out: Inhibition% at 10 µM, PDHK1, 10 µM; mean ± SD (n = 5). It counts as biochemical.
Data set [2] can be described thus: Body weight and side-effects in H1299 xenograft mice. It counts as in vivo. The note with it: 6 mg/kg intraperitoneal; for body weight change: after 21 days of administration. An outline of the steps:
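Female BALB/c nude mice, 5 weeks old, kept pathogen-free, received 1.4 × 10^6 NCI-H1299 cells subcutaneously. At about 75 mm3 tumours, mice were randomised (n = 5). Dosing was intraperitoneal at 6 mg/kg: vehicle (2% DMSO, 30% PEG-400, 68% ddH2O) or test compound daily for 21 days, doxorubicin every 3 days. Body weight was weighed every 3 days; mean ± SEM.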

Data set [3] is described as follows: In vitro liver microsome stability, human. It counts as in vitro ADME. The note with it: human liver microsomes; mean ± SD (n = 5). An outline of the steps:
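Test compound at 20 μM final was incubated with 0.5 mg/mL human or mouse liver microsomes and NADPH in 0.1 M phosphate buffer for 30 min at 37°C. The reaction was quenched with 2 volumes of cold acetonitrile plus internal standard, held overnight at −20°C and centrifuged. Supernatant was analysed by UPLC-MS/MS. 6-Hydroxycoumarin was the positive control; a no-NADPH blank was the negative control.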
For orientation: Liver microsomes are a subcellular fraction often used to study metabolism.

Sequence of PDHK1 (Q15118 29-436): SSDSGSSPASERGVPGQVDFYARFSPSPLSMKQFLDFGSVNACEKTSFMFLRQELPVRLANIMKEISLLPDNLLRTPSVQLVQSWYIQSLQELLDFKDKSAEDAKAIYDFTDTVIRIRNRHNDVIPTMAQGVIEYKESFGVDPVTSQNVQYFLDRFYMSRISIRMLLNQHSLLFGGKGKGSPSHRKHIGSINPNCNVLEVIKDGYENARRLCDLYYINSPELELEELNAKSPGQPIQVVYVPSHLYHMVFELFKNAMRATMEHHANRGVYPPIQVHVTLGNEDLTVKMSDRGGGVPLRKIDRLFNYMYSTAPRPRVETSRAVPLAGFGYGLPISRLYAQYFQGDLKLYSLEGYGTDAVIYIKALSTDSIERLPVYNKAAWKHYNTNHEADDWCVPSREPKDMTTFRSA

With `O=C1c2ccccc2C(=O)c2c(Oc3ccc(C(=O)C(Cl)Cl)cc3[N+](=O)[O-])cccc21` [Compound 18, 1-(4-(2,2-Dichloroacetyl)-2-nitrophenoxy)anthracene-9,10-dione], the inhibition at 10 µM in data set [1] lay within 26.5 to 30.1%.

In the case of `CC(C)Oc1ccc(S(=O)(=O)c2ccc(Oc3cc(OCC(N)=O)c(C(=O)C(Cl)Cl)cc3[N+](=O)[O-])cc2)cc1` [Compound 32, 2-(2-(2,2-Dichloroacetyl)-5-(4-((4-isopropoxyphenyl)sulfonyl)phenoxy)-4-nitrophenoxy)acetamide], the other side-effects result in data set [2] (21 days) was “No other side-effects were observed”. The body weight change entry in data set [2] is on record as “decreased very little”. Besides, the “CLint” value in data set [3] stood at 29.7 µL/min/mg.

In the case of `COc1cccc2c1C(=O)c1c(O)c3c(c(O)c1C2=O)C[C@@](O)(C(=O)CO)C[C@@H]3O[C@H]1C[C@H](N)[C@H](O)[C@H](C)O1` [DOX, doxorubicin, reference compound], in data set [2], the body weight change entry is recorded as “significant body weight loss”.

A word on the inhibition: it is the percentage by which the read-out fell short of the control.
